Laboratory results as given in ChEMBL document CHEMBL3272207, “Structure-activity relationship in cinnamamides. 2. Synthesis and pharmacological evaluation of some (E)- and (Z)-N-alkyl-alpha, beta-dimethylcinnamamides substituted on the phenyl group” (J Med Chem, 1977).
Active and inactive are the calls of the source. No cut-off for these calls is given here.

Legend:
Mus musculus [1] = experiment: Behavioral toxicity in albino Icem-CET (SPF Caw) mouse assessed as reduction in locomotor activity at 25 to 800 mg/kg, po by Irwin's test; assay type: organism-based; set-up: dose 25-800 mg/kg, route oral; settings: in vivo
Mus musculus [2] = experiment: Behavioral toxicity in albino Icem-CET (SPF Caw) mouse assessed as positional passivity at 25 to 800 mg/kg, po by Irwin's test; assay type: organism-based; set-up: dose 25-800 mg/kg, route oral; settings: in vivo
Mus musculus [3] = experiment: Toxicity in po dosed albino Icem-CET (SPF Caw) mouse assessed as clonic type convulsion by Irwin's test; assay type: organism-based; settings: in vivo
Outline: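 Irwin test in fasted (9 h) male Icem-CET (SPF Caw) mice, 17-22 g. Oral gavage of a 0.5% Methocel suspension at screening doses of 25-800 mg/kg. Clonic-type convulsions were scored as the minimum effective dose.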

Mus musculus [4] = experiment: Toxicity in po dosed albino Icem-CET (SPF Caw) mouse assessed as impairment of pinna by Irwin's test; assay type: organism-based; settings: in vivo
Mus musculus [5] = experiment: Toxicity in po dosed albino Icem-CET (SPF Caw) mouse assessed as impairment of corneal reflexes by Irwin's test; assay type: organism-based, Cornea; settings: in vivo
Mus musculus [6] = experiment: Behavioral toxicity in po dosed albino Icem-CET (SPF Caw) mouse assessed as tremors by Irwin's test; assay type: organism-based; settings: in vivo
[7] = Behavioral toxicity in po dosed albino Icem-CET (SPF Caw) mouse measured up to 7 days by Irwin's test; assay type: organism-based; settings: in vivo
Mus musculus [8] = experiment: Anticonvulsant activity in albino Icem-CET (SPF Caw) mouse assessed as inhibition of pentylenetetrazole-induced maximal extensor seizures at 100 mg/kg, po administered 30 mins prior challenge; assay type: functional, organism-based; set-up: dose 100 mg/kg
Outline: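 Single-dose screen at 100 mg/kg by gavage in 0.5% Methocel in fasted male Icem-CET (SPF Caw) mice, 17-22 g. Dosing was 30 min before pentylenetetrazole 130 mg/kg ip, and prevention of maximal extensor seizures was scored.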

For `C/C(C(=O)NC1CC1)=C(\C)c1ccc(F)cc1`, the Activity (Mus musculus [1]) was “Non-toxic”, the Activity (Mus musculus [2]) was “Non-toxic” and the MED (Mus musculus [3]) was 800 mg/kg. The Activity (Mus musculus [4]) was “Toxic”, the Activity (Mus musculus [5]) was “Toxic” and the ED50 (Mus musculus [6]) was 600 mg/kg. For the same compound, the LD50 at 168 h [7] was 450 mg/kg and the Activity (Mus musculus [8]) was “inactive”.
